In ChEMBL document CHEMBL5136958, “The development of HEC-866 and its analogues for the treatment of idiopathic pulmonary fibrosis” (RSC Med Chem, 2021):
The source made the active and inactive calls. The rule behind the calls is not given here.

Experiments:
[1] = system: HFL1; experiment: Antiproliferative activity against human HFL1 cells assessed as reduction in cell proliferation measured after 24 hrs by CCK-8 assay; format: functional, cell-based; conditions: HFL1, 24 h
Summary of the method: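 Human fetal lung fibroblasts (HFL-1); growth inhibition quantified with CCK-8; IC50 averaged from 3 experiments, each in duplicate.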

[2] = AUC(infinity) in Sprague-Dawley rat model of bleomycin-induced pulmonary fibrosis at 5 mg/kg, po by LC-MS/MS analysis; format: ADME, organism-based; parameters: time infinity, dose 5 mg/kg, route po; conditions: in vivo
Summary of the method: (§1)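 Male Sprague-Dawley rats with induced pulmonary fibrosis; single i.v. (2.0 mg kg⁻¹) or p.o. (5.0 mg kg⁻¹) administration. Plasma samples stored at −70 °C; the supernatant was analysed by LC-MS/MS for PK parameters.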

[3] = AUClast in Sprague-Dawley rat model of bleomycin-induced pulmonary fibrosis at 5 mg/kg, po by LC-MS/MS analysis; format: ADME, organism-based; parameters: time 0 - last, dose 5 mg/kg, route po; conditions: in vivo; summary of the method: as §1
[4] = AUClast in Sprague-Dawley rat model of bleomycin-induced pulmonary fibrosis at 2 mg/kg, iv by LC-MS/MS analysis; format: ADME, organism-based; parameters: time 0 - last, dose 2 mg/kg, route iv; conditions: in vivo; summary of the method: as §1
[5] = Half life in Sprague-Dawley rat model of bleomycin-induced pulmonary fibrosis at 2 mg/kg, iv by LC-MS/MS analysis; format: ADME, organism-based; conditions: in vivo; summary of the method: as §1
[6] = Half life in Sprague-Dawley rat model of bleomycin-induced pulmonary fibrosis at 5 mg/kg, po by LC-MS/MS analysis; format: ADME, organism-based; conditions: in vivo; summary of the method: as §1
[7] = Clearance in Sprague-Dawley rat model of bleomycin-induced pulmonary fibrosis at 2 mg/kg, iv by LC-MS/MS analysis; format: ADME, organism-based; conditions: in vivo; summary of the method: as §1
[8] = AUC(infinity) in Sprague-Dawley rat model of bleomycin-induced pulmonary fibrosis at 2 mg/kg, iv by LC-MS/MS analysis; format: ADME, organism-based; parameters: time infinity, dose 2 mg/kg, route iv; conditions: in vivo; summary of the method: as §1
[9] = AUC(infinity) in Sprague-Dawley rat model of bleomycin-induced pulmonary fibrosis at 1 mg/kg, iv by LC-MS/MS analysis; format: ADME, organism-based; parameters: time infinity, dose 1 mg/kg, route iv; conditions: in vivo
[10] = Half life in Sprague-Dawley rat model of bleomycin-induced pulmonary fibrosis at 1 mg/kg, iv by LC-MS/MS analysis; format: ADME, organism-based; conditions: in vivo
[11] = Tmax in Sprague-Dawley rat model of bleomycin-induced pulmonary fibrosis at 5 mg/kg, po by LC-MS/MS analysis; format: ADME, organism-based; conditions: in vivo
Summary of the method: (§2)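 Male Sprague-Dawley rats with induced pulmonary fibrosis were dosed 2.0 mg kg⁻¹ i.v. or 5.0 mg kg⁻¹ p.o. Plasma was stored at -70 °C, and the supernatant was analysed by LC-MS/MS.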

[12] = Cmax in Sprague-Dawley rat model of bleomycin-induced pulmonary fibrosis at 5 mg/kg, po by LC-MS/MS analysis; format: ADME, organism-based; parameters: dose 5 mg/kg, route po; conditions: in vivo; summary of the method: as §1
[13] = AUClast in Sprague-Dawley rat model of bleomycin-induced pulmonary fibrosis at 1 mg/kg, iv by LC-MS/MS analysis; format: ADME, organism-based; parameters: time 0 - last, dose 1 mg/kg, route iv; conditions: in vivo
[14] = Clearance in Sprague-Dawley rat model of bleomycin-induced pulmonary fibrosis at 1 mg/kg, iv by LC-MS/MS analysis; format: ADME, organism-based; conditions: in vivo
[15] = Oral bioavailability in Sprague-Dawley rat model of bleomycin-induced pulmonary fibrosis at 5 mg/kg by LC-MS/MS analysis; format: ADME, organism-based; conditions: in vivo; summary of the method: as §2
[16] = Oral bioavailability in Sprague-Dawley rat model of bleomycin-induced pulmonary fibrosis at 10 mg/kg by LC-MS/MS analysis; format: ADME, organism-based; conditions: in vivo
[17] = Half life in Sprague-Dawley rat model of bleomycin-induced pulmonary fibrosis at 10 mg/kg, po by LC-MS/MS analysis; format: ADME, organism-based; conditions: in vivo
[18] = Cmax in Sprague-Dawley rat model of bleomycin-induced pulmonary fibrosis at 10 mg/kg, po by LC-MS/MS analysis; format: ADME, organism-based; parameters: dose 10 mg/kg, route po; conditions: in vivo
[19] = AUClast in Sprague-Dawley rat model of bleomycin-induced pulmonary fibrosis at 10 mg/kg, po by LC-MS/MS analysis; format: ADME, organism-based; parameters: time 0 - last, dose 10 mg/kg, route po; conditions: in vivo
[20] = system: HFL1; experiment: Antifibrotic activity in TGF-beta1-induced HFL1 cell injury assessed as down regulation of collagen 1 mRNA expression at 3 mM measured after 24 hrs by RT-PCR analysis; format: functional, cell-based; conditions: Homo sapiens
Summary of the method: (§3)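 TGF-β1-induced HFL-1 cells treated 24 h (test range 0.625–10 μM; comparator 3 mM); collagen 1 and collagen 3 mRNA measured by RT-PCR; mean of n = 3.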

[21] = system: HFL1; experiment: Antifibrotic activity in TGF-beta1-induced HFL1 cell injury assessed as alpha-SMA expression at 3 mM measured after 48 hrs by Western blot analysis (reference value: 100%); format: functional, Homo sapiens
Summary of the method: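 HFL-1 cells stimulated with TGF-β1; α-SMA protein detected by Western blot with anti-α-SMA antibody, normalised to tubulin; mean of n = 3.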

[22] = system: HFL1; experiment: Antifibrotic activity in TGF-beta1-induced HFL1 cell injury assessed as down regulation of collagen 3 mRNA expression at 3 mM measured after 24 hrs by RT-PCR analysis; format: functional, cell-based; conditions: Homo sapiens; summary of the method: as §3
[23] = system: Rattus norvegicus; experiment: Antifibrotic activity against bleomycin-induced pulmonary fibrosis in Sprague-Dawley rat assessed as reduction in lung histopathological changes at 100 mg/kg, po administered daily for 1 to 14 days starting from post bleomycin stimulation by H and E staining based assay; format: functional, organism-based; conditions: time 1-14 day
Summary of the method: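 Bleomycin-induced lung fibrosis in SD rats; oral dosing daily from day 1 for 14 days; saline for sham and bleomycin groups; comparator 100 mg kg⁻¹ d, test doses 2 and 6 mg kg⁻¹ d; lung pathology assessed by HE histology.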

[24] = AUC(infinity) in Sprague-Dawley rat model of bleomycin-induced pulmonary fibrosis at 10 mg/kg, po by LC-MS/MS analysis; format: ADME, organism-based; parameters: time infinity, dose 10 mg/kg, route po; conditions: in vivo
[25] = Tmax in Sprague-Dawley rat model of bleomycin-induced pulmonary fibrosis at 10 mg/kg, po by LC-MS/MS analysis; format: ADME, organism-based; conditions: in vivo
[26] = Cmax in Sprague-Dawley rat model of bleomycin-induced pulmonary fibrosis at 2 mg/kg, iv by LC-MS/MS analysis; format: ADME, organism-based; parameters: dose 2 mg/kg, route iv; conditions: in vivo; summary of the method: as §1

SMILES: Cc1cc(=O)n(-c2ccc(N3CCC(Cc4cc(F)c(F)c(F)c4)CC3)c(Cl)c2)c(C)n1
- IC50 [1]: 60 µM
- AUC(0-inf) [2]: 6.36 µg·h/mL
- AUC(0-t) [3]: 5.69 µg·h/mL
- AUC(0-t) [4]: 2.19 µg·h/mL
- half-life [5]: 8.2 h
- half-life [6]: 8.41 h
- clearance [7]: 0.83 L/h/kg
- AUC(0-inf) [8]: 2.4 µg·h/mL

SMILES: C=CCc1ccccc1OC1CCN(c2ccc(-n3c(C)nc(C)cc3=O)cc2Cl)CC1
- IC50 [1]: 70 µM

SMILES: Cc1cc(=O)n(-c2ccc(N3CCC(COc4cccc(F)c4)CC3)c(Cl)c2)c(C)n1
- IC50 [1]: 50 µM
- AUC(0-inf) [2]: 3.41 µg·h/mL
- AUC(0-t) [3]: 1.55 µg·h/mL
- AUC(0-t) [4]: 1.45 µg·h/mL
- half-life [5]: 6.73 h
- half-life [6]: 5.26 h
- clearance [7]: 0.65 L/h/kg
- AUC(0-inf) [8]: 3.26 µg·h/mL

SMILES: Cc1cc(=O)n(-c2ccc(N3CCC(Cc4cccc(Cl)c4)CC3)c(Cl)c2)c(C)n1
- IC50 [1]: 50 µM
- AUC(0-inf) [2]: 2.03 µg·h/mL
- AUC(0-t) [3]: 1.75 µg·h/mL
- AUC(0-t) [4]: 0.898 µg·h/mL
- half-life [5]: 10.9 h
- half-life [6]: 9.6 h
- clearance [7]: 0.95 L/h/kg
- AUC(0-inf) [8]: 1.06 µg·h/mL

SMILES: Cc1cc(=O)n(-c2ccc(N3CCOCC3)c(F)c2)c(C)n1
- IC50 [1]: 6540 µM
- AUC(0-inf) [9]: 7.29 µg·h/mL
- AUC(0-inf) [2]: 33.5 µg·h/mL
- AUC(0-t) [3]: 32.6 µg·h/mL
- half-life [10]: 4.3 h
- Tmax [11]: 0.5 h
- Cmax [12]: 4.72 µg/mL
- half-life [6]: 4.3 h
- AUC(0-t) [13]: 7.13 µg·h/mL
- clearance [14]: 0.1 L/h/kg
- bioavailability [15]: 92%

SMILES: Cc1cc(=O)n(-c2cnc(N3CCC(Oc4cccc(F)c4)CC3)c(Cl)c2)c(C)n1
- IC50 [1]: 70 µM

SMILES: Cc1cc(=O)n(-c2ccc(N3CCC(Cc4cccc5cccnc45)CC3)c(Cl)c2)c(C)n1
- IC50 [1]: 120 µM

SMILES: Cc1cc(=O)n(-c2ccc(N3CCC(Cc4cccc(F)c4)CC3)nc2)c(C)n1
- IC50 [1]: 130 µM

SMILES: Cc1cc(=O)n(-c2ccc(N3CCC(Cc4cccc5ccccc45)CC3)c(F)c2)c(C)n1
- IC50 [1]: 60 µM
- AUC(0-inf) [2]: 1.6 µg·h/mL
- AUC(0-t) [3]: 1.56 µg·h/mL
- AUC(0-t) [4]: 1.11 µg·h/mL
- half-life [5]: 5.27 h
- half-life [6]: 5.21 h
- clearance [7]: 1.79 L/h/kg
- AUC(0-inf) [8]: 1.13 µg·h/mL

SMILES: Cc1cc(=O)n(-c2ccc(N3CCC(Cc4cccc(C(F)(F)F)c4)CC3)c(Cl)c2)c(C)n1
- IC50 [1]: 60 µM
- AUC(0-inf) [2]: 7.08 µg·h/mL
- AUC(0-t) [3]: 5.18 µg·h/mL
- AUC(0-t) [4]: 2.46 µg·h/mL
- half-life [5]: 13.5 h
- half-life [6]: 11.8 h
- clearance [7]: 0.62 L/h/kg
- AUC(0-inf) [8]: 3.22 µg·h/mL

SMILES: Cc1cc(=O)n(-c2ccc(N3CCC(Cc4ccccc4Cl)CC3)c(Cl)c2)c(C)n1
- IC50 [1]: 70 µM

SMILES: Cc1cc(=O)n(-c2ccc(N3CCC(Cc4ccc5ccccc5c4)CC3)c(Cl)c2)c(C)n1
- IC50 [1]: 90 µM

SMILES: Cc1cc(=O)n(-c2ccc(N3CCC(Oc4cccc(F)c4)CC3)c(F)c2)c(C)n1
- IC50 [1]: 110 µM

SMILES: Cc1cc(=O)n(-c2ccc(N3CCC(Cc4ccccc4-c4ccccc4)CC3)c(Cl)c2)c(C)n1
- IC50 [1]: 70 µM

SMILES: Cc1cc(=O)n(-c2ccc(N3CCC(Cc4cccc(F)c4)CC3)c(Cl)c2)c(C)n1
- IC50 [1]: 60 µM

SMILES: Cc1cc(=O)n(-c2ccc(N3CCC(Cc4ccc(F)cc4)CC3)c(F)c2)c(C)n1
- IC50 [1]: 110 µM

SMILES: Cc1cc(=O)n(-c2cnc(N3CCC(Cc4cccc(F)c4)CC3)c(Cl)c2)c(C)n1
- IC50 [1]: 60 µM

SMILES: Cc1cc(=O)n(-c2ccc(N3CCC(Nc4cccc(C(F)(F)F)c4)CC3)c(Cl)c2)c(C)n1
- IC50 [1]: 60 µM

SMILES: Cc1cc(=O)n(-c2ccc(N3CCC(Cc4cccc(F)c4)CC3)cn2)c(C)n1
- IC50 [1]: 130 µM

SMILES: Cc1ccc(=O)n(-c2ccccc2)c1 [PIRFENIDONE]
- bioavailability [16]: 107%
- half-life [17]: 0.4 h
- IC50 [1]: 9150 µM
- Cmax [18]: 5.07 µg/mL
- AUC(0-t) [19]: 3.46 µg·h/mL
- Activity [20]: Active
- Activity [21]: 83.71%
- AUC(0-t) [4]: 0.649 µg·h/mL
- half-life [5]: 0.4 h
- Activity [22]: Active
- clearance [7]: 3.2 L/h/kg
- Activity [23]: Active
- AUC(0-inf) [8]: 0.65 µg·h/mL
- AUC(0-inf) [24]: 3.46 µg·h/mL
- Tmax [25]: 0.3 h
- Cmax [26]: 1.01 µg/mL

SMILES: Cc1cccc(CC2CCN(c3ccc(-n4c(C)nc(C)cc4=O)cc3F)CC2)c1
- IC50 [1]: 100 µM
